Hits are enriched below; roughly 2.3% of the tested compounds scored in any of these assays.
SIAE primary – inhibitors of human sialic acid acetylesterase SIAE. Q9HAT2. SIAE FP-Rh probe binding, fluorescence polarization. inhibition, % at 9.66 µM. 0.69% of 370,000 active;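 active = inhibition above a cutoff: mean of compounds within the control limits plus 3 SD of those, cut at about 17% in these data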
TCR-CD3 inh – human TCR-CD3 binding inhibition | inhibition, % at 9.4 µM | 0.37% of 360,000 active | AID 651800 | TAMRA-labeled TCR probe fluorescence, biochemical; in the data active = inhibition above about 19%;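 also: recombinant mutant TCR 2C K166C tagged with TAMRA read by polarization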
HTRA1 inh – inhibitors of human serine peptidase HTRA1; Q92743; 0.5% of 340,000 active; inhibition, % at 5.96 µM; recombinant HTRA1, FP-rhodamine activity-based probe, fluorescence polarization; in the data active = inhibition above about 36%
Target sequence (Q92743 whole entry, looked up): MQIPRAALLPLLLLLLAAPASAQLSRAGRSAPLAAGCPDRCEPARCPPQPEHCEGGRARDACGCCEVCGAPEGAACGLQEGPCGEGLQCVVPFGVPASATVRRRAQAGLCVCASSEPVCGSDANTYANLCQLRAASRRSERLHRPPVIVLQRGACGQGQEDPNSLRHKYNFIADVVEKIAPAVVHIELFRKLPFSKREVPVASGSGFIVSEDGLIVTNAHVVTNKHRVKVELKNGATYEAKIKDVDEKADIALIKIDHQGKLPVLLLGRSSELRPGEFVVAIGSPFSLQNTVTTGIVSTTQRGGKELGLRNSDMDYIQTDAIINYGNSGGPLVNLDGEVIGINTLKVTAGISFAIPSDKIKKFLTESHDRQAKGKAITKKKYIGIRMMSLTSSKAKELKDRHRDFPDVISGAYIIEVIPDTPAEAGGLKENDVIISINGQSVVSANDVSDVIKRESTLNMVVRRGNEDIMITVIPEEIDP
mABHD4 FP – ABHD4 (mouse) inhibition, primary FP screen. Q8VD66. purified mABHD4, FP-Rh probe fluorescence polarization. inhibition, % at 8.92 µM. 0.54% of 370,000 active;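 active = inhibition exceeding the mean over every tested compound plus 3 SD, cut at about 30% in these data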
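Test system: mouse ABHD4 enzyme, wild type. Reagent: FP-Rh fluorescent activity-based probe, added after compound pre-incubation. Timing: pre-incubation 45 min, probe exposure 60 min, at 25 °C. Technique: FP readout, ex 525 nm / em 598 nm. Benchmarks: high control S159A mutant with DMSO, low control median of compound wells.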
pPAFAH FP inh – pPAFAH (human) enzyme inhibition; inhibition, % at 3.39 µM; Q13093; recombinant pPAFAH, FP-rhodamine probe fluorescence polarization; 1.5% of 330,000 active;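 active = inhibition above the mean inhibition across the screen plus 3 SD, cut at about 25% in these data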;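 also: inhibitors block binding of the rhodamine activity-based probe so polarization drops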
HTRA1 inh conf – confirmation of human HTRA1 inhibitors | shares compounds with HTRA1 inh | recombinant HTRA1, FP-rhodamine activity-based probe, fluorescence polarization | inhibition, % at 5.96 µM | 66% of 1,600 active;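 active = mean inhibition over three repeats above a set limit taken from the earlier primary screen, cut at about 37% in these data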;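 also: inhibitors block probe binding so polarization drops and inhibition rises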
Large screens that a line does not name were inactive (follow-up assays come after a bar, where shown).

CC1(OC(=O)CCc2ccccc2)C(=O)C=C2C=C(c3ccc(C#N)cc3)N(C3CCCC3)C=C2C1=O (stereo not drawn)	none
COc1ccc(NC(=O)c2cc3ccccc3cc2O)cc1	HTRA1 inh 39.2, pPAFAH FP inh 32.0 | HTRA1 inh conf inactive
Cc1ccc(/C=C/C(=O)c2ccccc(=O)c2O)cc1C	HTRA1 inh 36.9 | HTRA1 inh conf 44.2
CCOC(=O)Nc1ccc(NCc2ccc(F)cc2)nc1N	HTRA1 inh 59.5 | HTRA1 inh conf inactive
CCC(=C(c1ccc(OC)cc1)c1ccc(OC)cc1)c1cn(CC(O)CN2CCN(C)CC2)c2ccccc12 (stereo not drawn)	HTRA1 inh 37.3 | HTRA1 inh conf 39.0
O=C(COc1nsnc1N1CCOCC1)N1CCOCC1	none (no result: pPAFAH FP inh)
COc1ccc(CN2C(=O)N3Cc4ccccc4C3CS2(=O)=O)cc1 (stereo not drawn)	none (no result: TCR-CD3 inh, HTRA1 inh, pPAFAH FP inh)
CN(C)c1ccc(NC(=O)c2cccc(C(=O)Nc3ccc(N(C)C)cc3)n2)cc1	HTRA1 inh 44.1, pPAFAH FP inh 25.9 | HTRA1 inh conf 64.9
C=CCN(CC#Cc1ccc(C)cc1)Cc1ccc(OC)cc1OC	none (no result: TCR-CD3 inh, HTRA1 inh, pPAFAH FP inh)
O=C1C=CC(=O)C(CNc2ccc(C(=O)OCc3ccccc3)cc2)=C1	HTRA1 inh 42.0, mABHD4 FP 36.2 (no result: pPAFAH FP inh) | HTRA1 inh conf inactive
O=S(=O)(O)c1ccc(O)c2cc(Nc3ccccc3)ccc12	SIAE primary 54.7, TCR-CD3 inh 43.6, HTRA1 inh 66.8, mABHD4 FP 78.4 (no result: pPAFAH FP inh) | HTRA1 inh conf 44.3
N/C(Cc1ccc(Cl)c(Cl)c1)=N\OC(=O)c1ccc(Br)o1	HTRA1 inh active | HTRA1 inh conf inactive
Cc1ccc2ccc(C(Nc3cccc(C(F)(F)F)c3)c3cccnc3)c(O)c2n1 (stereo not drawn)	HTRA1 inh 54.2 | HTRA1 inh conf 60.7
CC(=O)N1CCN(C(=O)CSc2nc3cccnc3n2C)CC1	none (no result: TCR-CD3 inh, HTRA1 inh, pPAFAH FP inh)
CCC(=O)NC(c1ccc(C)cc1)c1ccc2cccnc2c1O (stereo not drawn)	HTRA1 inh 64.4 | HTRA1 inh conf 75.7
COc1cccc(/C=N/Nc2ncnc3c2ncn3Cc2ccccc2)c1O	HTRA1 inh 41.3 | HTRA1 inh conf 47.4
CC(=O)C1CCC2C3C=CC4=CC(=O)CCC4(C)C3CCC12C (stereo not drawn)	none (no result: HTRA1 inh, pPAFAH FP inh)
CSc1ccc(CN2CCN(Cc3ccccc3)C(CCO)C2)cc1 (stereo not drawn)	none
Cc1ccc(-c2nc3ncccn3c2NC(=O)c2ccc(F)cc2)cc1	none (no result: TCR-CD3 inh, HTRA1 inh, pPAFAH FP inh)
Oc1ccccc1C1Nc2cccc3cccc(c23)N1	none
CC(C)CNC(=O)C1CSCCS(=O)(=O)N1Cc1ccccc1 (stereo not drawn)	none (no result: TCR-CD3 inh, HTRA1 inh, pPAFAH FP inh)
CCCCCCCCN1C(=O)[C@@H](CC(=O)NCc2ccccc2)C[C@@]2(C(=O)OC)C1=C[C@H](C(C)C)O[C@@H]2C1CC1	none (no result: TCR-CD3 inh, HTRA1 inh, pPAFAH FP inh)
O=C(COc1ccc(-c2ccccc2)cc1)NNC(=O)Nc1ccccc1	none
Cc1ccc2[nH]c(=O)c(C3C(C#N)=C(N)Oc4c3ccc3cccnc43)cc2c1 (stereo not drawn)	SIAE primary 24.8, HTRA1 inh 73.1, pPAFAH FP inh 25.4 | HTRA1 inh conf inactive
CCCOc1ccc2[nH]c(C(=O)N/N=C/c3cc(OC)c(OC)c(OC)c3)cc2c1	none
CCCC#Cc1ccc2c(c1)O[C@@H](CN(C)Cc1ccc3c(c1)OCO3)[C@H](C)CN([C@@H](C)CO)S2(=O)=O	none (no result: pPAFAH FP inh)
O=C(O)c1cc2cc(S(=O)(=O)O)ccc2cc1O	none (no result: pPAFAH FP inh)
COCCCn1cc(CN2CC(N3CCN(C4CCN(C)CC4)CC3)CS2(=O)=O)nn1 (stereo not drawn)	none (no result: HTRA1 inh, pPAFAH FP inh)
C[C@@H]1COc2cc(Br)ccc2S(=O)(=O)N1Cc1cn(Cc2ccc(C(F)(F)F)cc2)nn1	none (no result: TCR-CD3 inh, HTRA1 inh, pPAFAH FP inh)
CCCC(=O)NC(c1ccc(C(C)C)cc1)c1ccc2cccnc2c1O (stereo not drawn)	HTRA1 inh 52.0 | HTRA1 inh conf 54.3
CC[n+]1ccc(C)c2cc(SC(F)(F)F)ccc21	HTRA1 inh 36.4 (no result: SIAE primary, TCR-CD3 inh, mABHD4 FP) | HTRA1 inh conf inactive
Cc1ccc2oc(=O)c3cc(C(=O)NCCCN4CCC(C)CC4)sc3c2c1	none (no result: HTRA1 inh, pPAFAH FP inh)
O=[N+]([O-])c1ccc(Sc2cccc[n+]2[O-])c2nonc12	HTRA1 inh 81.1 (no result: pPAFAH FP inh) | HTRA1 inh conf 101.5
CN1CCN(C(c2ccc(C(F)(F)F)cc2)c2cc(Cl)c3cccnc3c2O)CC1 (stereo not drawn)	none (no result: HTRA1 inh)
CC(C)(C)N(Cc1cn(CC2CCCCC2)nn1)S(=O)(=O)c1ccc(F)cc1Br	none (no result: TCR-CD3 inh, HTRA1 inh, pPAFAH FP inh)
Cc1ccc2nc(-c3ccccn3)c(NC3CCCC3)n2c1	HTRA1 inh 37.8 | HTRA1 inh conf 37.9
CN(C)Cc1cn(-c2cccc(-c3noc4c3C(=O)N(CC(=O)N3CCOCC3)CC4)c2)nn1	none (no result: TCR-CD3 inh, HTRA1 inh, pPAFAH FP inh)
CCCCN(C=O)c1c(CC)nc2c(OCc3ccc(Cl)cc3)cccn12	none (no result: HTRA1 inh, pPAFAH FP inh)
c1ccc(N2CCN(c3nc(-c4ccccn4)nc4ccccc34)CC2)cc1	HTRA1 inh 40.2 | HTRA1 inh conf inactive
Cc1ccc(-n2c(C)cc(-c3csc(N)n3)c2C)cc1	HTRA1 inh 52.3, pPAFAH FP inh 25.1 | HTRA1 inh conf 50.1
O=C(NC1CCCCC1)C(c1ccc(O)c(O)c1)N(C(=O)Cn1nnc2ccccc21)c1cccc(O)c1 (stereo not drawn)	HTRA1 inh 47.5 | HTRA1 inh conf 49.2
Cc1ccc(NS(=O)(=O)c2c(C(=O)N3CCOCC3)c(C)n(C)c2C)cc1C	none
CCC(c1ccc(O)c(O)c1)C(CC)c1ccc(O)c(O)c1 (stereo not drawn)	HTRA1 inh 59.5 (no result: SIAE primary, TCR-CD3 inh, mABHD4 FP, pPAFAH FP inh) | HTRA1 inh conf 67.6
Cc1cccc(Nc2nnc(SCC(=O)Nc3ccccc3[N+](=O)[O-])s2)c1C	none
COc1ccc(CN2C(=O)c3ccccc3C2c2nnnn2C(C)C)cc1 (stereo not drawn)	none (no result: HTRA1 inh, pPAFAH FP inh)
O=C(Oc1c(CN2CCOCC2)cc(Cl)c2cccnc12)c1ccccc1F	HTRA1 inh 40.9 | HTRA1 inh conf inactive
Cc1cc(C)c(S(=O)(=O)/N=C2/C=C(SCC(=O)O)C(=O)c3ccccc32)cc1C	HTRA1 inh 54.3 (no result: SIAE primary, TCR-CD3 inh, mABHD4 FP, pPAFAH FP inh) | HTRA1 inh conf inactive
CCn1c2ccccc2c2cc(NC(=O)CSc3nnc(-c4ccccc4)n3Cc3ccco3)ccc21	none (no result: TCR-CD3 inh, HTRA1 inh, pPAFAH FP inh)
CCCCC[C@@H](C)N1C[C@@H](COCc2ccccc2)Oc2cc(N3CCC[C@H]3COC)ccc2S1(=O)=O	none (no result: HTRA1 inh, pPAFAH FP inh)
Fc1cccc(Cc2c(-c3ccc(Cl)cc3)nc3ccc(Br)cn23)c1	none (no result: HTRA1 inh, pPAFAH FP inh)
COc1ccc(Sc2nc(-c3ccccn3)ncc2OC)cc1	HTRA1 inh 61.8 | HTRA1 inh conf 54.1
COC(=O)c1ccc2nc(-c3ccc(C)cc3)c(CC(C)(C)C)n2c1	none (no result: HTRA1 inh, pPAFAH FP inh)
CCOc1ccc(N2C(=O)CSC2=S)cc1	none
COC(=O)C1=C(C)NC(C)=C(C(=O)OC)C1c1cc2cc(C)ccc2[nH]c1=O	none
Nc1ccc2c(c1)C(=O)C(=O)c1ccccc1-2	HTRA1 inh 42.0 | HTRA1 inh conf inactive
CCCC(=O)NC(c1ccccc1Cl)c1ccc2cccnc2c1O (stereo not drawn)	HTRA1 inh 37.8 | HTRA1 inh conf 39.8
Nc1ccccc1NC1CCCCC1	HTRA1 inh 40.9 (no result: pPAFAH FP inh) | HTRA1 inh conf 48.3

Screens (PubChem)
